# According to ChEMBL document CHEMBL1125769 (J Med Chem, 1991):
# Numbered stars: 1 amine (or outer) side, 2 acyl side, 3 side chain; on linkers, the order of the positions; unused ones are H or OH. Square brackets hold non-standard residues; d marks the D form. Peptide text beside a SMILES is read from it. X2 = O=C([C@H]1C[S+]([O-])CN1[*:1])[*:2]; Thz(5,5-Me2) = CC1(C)SCN[C@@H]1C(=O)O; Pen = CC(C)(S)[C@H](N)C(=O)O; NMeA = CN[C@@H](C)C(=O)O; Ac5c = NC1(C(=O)O)CCCC1; Aib = CC(C)(N)C(=O)O; Sar = CNCC(=O)O
# Legend:
# Angiotensin II receptor = molecular target: T1, Angiotensin II receptor (Rattus norvegicus, UniProt P29089+P25095+P35351); assay: In vitro antagonist activity (ANG II like) expressed as percent activity relative to ANG II in rabbit aorta strip assay.; assay type: functional, tissue-based
# T1 sequence (P29089 whole entry): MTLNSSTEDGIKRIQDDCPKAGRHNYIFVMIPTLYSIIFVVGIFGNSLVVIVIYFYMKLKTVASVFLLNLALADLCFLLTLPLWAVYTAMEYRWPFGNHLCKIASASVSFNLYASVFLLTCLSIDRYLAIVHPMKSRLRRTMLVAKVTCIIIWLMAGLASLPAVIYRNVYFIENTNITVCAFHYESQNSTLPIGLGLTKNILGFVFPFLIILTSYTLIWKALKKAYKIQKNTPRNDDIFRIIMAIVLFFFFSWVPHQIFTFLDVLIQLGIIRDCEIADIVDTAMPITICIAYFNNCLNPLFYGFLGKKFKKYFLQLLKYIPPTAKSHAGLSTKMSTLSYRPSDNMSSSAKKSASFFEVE
# T1 sequence (P25095 whole entry): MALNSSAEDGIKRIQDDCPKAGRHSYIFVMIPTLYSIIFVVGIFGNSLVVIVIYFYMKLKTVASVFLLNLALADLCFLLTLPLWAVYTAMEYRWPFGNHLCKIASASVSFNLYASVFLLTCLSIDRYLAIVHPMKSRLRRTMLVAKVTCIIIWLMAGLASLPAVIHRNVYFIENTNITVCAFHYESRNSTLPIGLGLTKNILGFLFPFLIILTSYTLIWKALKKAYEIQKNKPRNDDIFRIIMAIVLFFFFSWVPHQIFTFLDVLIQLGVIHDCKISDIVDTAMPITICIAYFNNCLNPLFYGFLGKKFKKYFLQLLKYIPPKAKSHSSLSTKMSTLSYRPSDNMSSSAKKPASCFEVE
# T1 sequence (P35351 whole entry): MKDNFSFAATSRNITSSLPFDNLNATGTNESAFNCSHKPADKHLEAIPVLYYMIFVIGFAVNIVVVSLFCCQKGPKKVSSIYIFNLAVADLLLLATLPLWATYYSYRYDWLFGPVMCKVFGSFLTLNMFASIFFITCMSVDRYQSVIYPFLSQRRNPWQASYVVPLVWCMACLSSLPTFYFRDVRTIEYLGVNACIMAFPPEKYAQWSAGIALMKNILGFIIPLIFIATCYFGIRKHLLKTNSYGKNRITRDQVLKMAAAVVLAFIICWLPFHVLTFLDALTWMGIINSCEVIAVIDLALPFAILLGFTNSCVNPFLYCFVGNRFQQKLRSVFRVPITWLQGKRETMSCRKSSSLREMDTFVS
# [1] = molecular target: T2, Angiotensin II receptor (Rattus norvegicus) (UniProt P29089+P25095+P35351); assay: In vivo antagonist activity (ANG II like) expressed by blood pressure increase (mHg) produced by […] iv injection of compound in rats; assay type: functional, organism-based
# Outline: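 Rat blood pressure assay after Regoli et al.; residual ANG II-like activity read as mmHg rise in blood pressure following a one microgram intravenous bolus of compound; n = 5.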
# [2] = molecular target: T2, Angiotensin II receptor (Rattus norvegicus); assay: In vitro agonist activity relative to angiotensin II measured in rabbit aorta strip assay.; assay type: functional, tissue-based
SMILES,pA2 (Angiotensin II receptor),ID50 (ng min-1 rat-1) [1],Activity [2]
CC[C@H](C)[C@H](NC(=O)[C@H](Cc1ccc(O)cc1)NC(=O)[C@@H](NC(=O)[C@H](CCCN=C(N)N)NC(=O)CNC)C(C)C)C(=O)N[C@@H](Cc1c[nH]cn1)C(=O)N1CCC[C@H]1C(=O)NC(C)(C)C(=O)O,8.7,,
CC[C@H](C)[C@H](NC(=O)[C@@H]1CCCN1C(=O)[C@H](Cc1c[nH]cn1)NC(=O)[C@@H]1CCCN1C(=O)[C@H](Cc1ccc(O)cc1)NC(=O)[C@@H](NC(=O)[C@H](CCCN=C(N)N)NC(=O)CNC)C(C)C)C(=O)O (H-[Sar]RVYPHPI-OH),8.7,20,0%
CC[C@H](C)[C@H](NC(=O)[C@@H]1CSCN1C(=O)[C@H](Cc1c[nH]cn1)NC(=O)[C@@H](NC(=O)[C@H](Cc1ccc(O)cc1)NC(=O)[C@@H](NC(=O)[C@H](CCCN=C(N)N)NC(=O)CNC)C(C)C)[C@@H](C)CC)C(=O)O,9.7,,
CC[C@H](C)[C@H](NC(=O)[C@@H]1CCCN1C(=O)[C@H](Cc1c[nH]cn1)NC(=O)[C@H](Cc1ccc(O)cc1)NC(=O)[C@H](Cc1ccc(O)cc1)NC(=O)[C@@H](NC(=O)[C@H](CCCN=C(N)N)NC(=O)CNC)C(C)C)C(=O)O,9.6,,
CC[C@H](C)[C@H](NC(=O)[C@@H]1CCCN1C(=O)[C@H](Cc1c[nH]cn1)NC(=O)[C@@H](NC(=O)[C@H](Cc1ccc(O)cc1)NC(=O)[C@H](C)N(C)C(=O)[C@H](CCCN=C(N)N)NC(=O)CNC)[C@@H](C)CC)C(=O)O (H-[Sar]R[NMeA]YIHPI-OH),8.9,25,0%
CC[C@H](C)[C@H](NC(=O)[C@@H]1CCCN1C(=O)[C@H](Cc1c[nH]cn1)NC(=O)[C@H]1N(C(=O)[C@H](Cc2ccc(O)cc2)NC(=O)[C@@H](NC(=O)[C@H](CCCN=C(N)N)NC(=O)CNC)C(C)C)CSC1(C)C)C(=O)O,9,,
CC[C@H](C)[C@H](NC(=O)[C@@H]1CCCN1C(=O)[C@H](Cc1c[nH]cn1)NC(=O)[C@@H]1N(C(=O)[C@H](Cc2ccc(O)cc2)NC(=O)[C@@H](NC(=O)[C@H](CCCN=C(N)N)NC(=O)CNC)C(C)C)CSC1(C)C)C(=O)O,,25,0%
CC[C@H](C)[C@H](NC(=O)[C@H](Cc1ccc(O)cc1)NC(=O)[C@H](C)NC(=O)[C@H](CCCN=C(N)N)NC(=O)CNC)C(=O)N[C@@H](Cc1c[nH]cn1)C(=O)N1CCC[C@H]1C(=O)N[C@@H](Cc1ccccc1)C(=O)O (H-[Sar]RAYIHPF-OH),,,38%
CC[C@H](C)[C@@H](C(=O)N[C@@H](Cc1c[nH]cn1)C(=O)N1CCC[C@H]1C(=O)N[C@@H](Cc1ccccc1)C(=O)O)N(C)C(=O)[C@H](Cc1ccc(O)cc1)NC(=O)[C@@H](NC(=O)[C@H](CCCN=C(N)N)NC(=O)CNC)C(C)C,,,20%
CC[C@H](C)[C@H](NC(=O)[C@@H]1CCCN1C(=O)[C@H](Cc1c[nH]cn1)NC(=O)[C@H](C)NC(=O)[C@H](Cc1ccc(O)cc1)NC(=O)[C@@H](NC(=O)[C@H](CCCN=C(N)N)NC(=O)CNC)C(C)C)C(=O)O (H-[Sar]RVYAHPI-OH),7.5,50,0%
"CNCC(=O)N[C@@H](CCCN=C(N)N)C(=O)N(C)[C@@H](C)C(=O)N[C@@H](Cc1ccc(O)cc1)C(=O)N1CSC(C)(C)[C@H]1C(=O)N[C@@H](Cc1c[nH]cn1)C(=O)N1CCC[C@H]1C(=O)NC(C)(C)C(=O)O (H-[Sar]R[NMeA]Y[Thz(5,5-Me2)]HP[Aib]-OH)",< 6,,
CC[C@H](C)[C@H](NC(=O)[C@H]1N(C(=O)[C@H](Cc2c[nH]cn2)NC(=O)[C@@H](NC(=O)[C@H](Cc2ccc(O)cc2)NC(=O)[C@@H](NC(=O)[C@H](CCCN=C(N)N)NC(=O)CNC)C(C)C)[C@@H](C)CC)CSC1(C)C)C(=O)O,7.5,,
CC[C@H](C)[C@H](NC(=O)[C@@H]1CCCN1C(=O)[C@H](Cc1c[nH]cn1)NC(=O)[C@@H](NC(=O)[C@H](Cc1ccc(O)cc1)NC(=O)[C@@H]1CCCN1C(=O)[C@H](CCCN=C(N)N)NC(=O)CNC)[C@@H](C)CC)C(=O)O (H-[Sar]RPYIHPI-OH),7.17,,1.5%
CC[C@H](C)[C@H](NC(=O)[C@H](Cc1ccc(O)cc1)NC(=O)[C@H](C)N(C)C(=O)[C@H](CCCN=C(N)N)NC(=O)CNC)C(=O)N[C@@H](Cc1c[nH]cn1)C(=O)N1CCC[C@H]1C(=O)N[C@@H](Cc1ccccc1)C(=O)O,,,120%
CC[C@@H](C)[C@@H](NC(=O)[C@H](Cc1ccc(O)cc1)NC(=O)[C@@H](NC(=O)[C@H](CCCN=C(N)N)NC(=O)CNC)C(C)C)C(=O)N[C@@H](Cc1c[nH]cn1)C(=O)N1CCC[C@H]1C(=O)NC(C)(C)C(=O)O,,,0%
CC[C@H](C)[C@H](NC(=O)[C@@H]1CCCN1C(=O)[C@H](Cc1c[nH]cn1)NC(=O)[C@@H](NC(=O)[C@H](Cc1ccc(O)cc1)NC(=O)[C@@H](NC(=O)[C@H](CCCN=C(N)N)NC(=O)CNC)C(C)C)C(C)(C)SC)C(=O)O (H-[Sar]RVY[Pen](Me)HPI-OH),9,,
CC[C@H](C)[C@H](NC(=O)[C@@H]1CCCN1C(=O)[C@H](Cc1c[nH]cn1)NC(=O)[C@H]([C@@H](C)CC)N(C)C(=O)[C@H](Cc1ccc(O)cc1)NC(=O)[C@@H](NC(=O)[C@H](CCCN=C(N)N)NC(=O)CNC)C(C)C)C(=O)O,7.64,,0%
CC[C@H](C)[C@H](NC(=O)[C@H]1CSCN1C(=O)[C@H](Cc1c[nH]cn1)NC(=O)[C@@H](NC(=O)[C@H](Cc1ccc(O)cc1)NC(=O)[C@@H](NC(=O)[C@H](CCCN=C(N)N)NC(=O)CNC)C(C)C)[C@@H](C)CC)C(=O)O,,,0%
CC[C@H](C)[C@H](NC(=O)[C@@H]1CCCN1C(=O)[C@H](Cc1c[nH]cn1)NC(=O)C1(NC(=O)[C@H](Cc2ccc(O)cc2)NC(=O)[C@@H](NC(=O)[C@H](CCCN=C(N)N)NC(=O)CNC)C(C)C)CCCC1)C(=O)O (H-[Sar]RVY[Ac5c]HPI-OH),8.3,10,0%
CC[C@H](C)[C@H](NC(=O)[C@H](Cc1ccc(O)cc1)NC(=O)[C@@H](NC(=O)[C@H](CCCN=C(N)N)NC(=O)CNC)C(C)C)C(=O)N[C@@H](Cc1c[nH]cn1)C(=O)N1CCC[C@H]1C(=O)N[C@H](Cc1ccccc1)C(=O)O,9,12.5,0%
CNCC(=O)N[C@@H](CCCN=C(N)N)C(=O)N[C@H](C(=O)N[C@@H](Cc1ccc(O)cc1)C(=O)N1CSC(C)(C)[C@@H]1C(=O)N[C@@H](Cc1c[nH]cn1)C(=O)N1CCC[C@H]1C(=O)N[C@H](Cc1ccccc1)C(=O)O)C(C)C,,1000,0%
CNCC(=O)N[C@@H](CCCN=C(N)N)C(=O)N[C@H](C(=O)N[C@@H](Cc1ccc(O)cc1)C(=O)NC1(C(=O)N[C@@H](Cc2c[nH]cn2)C(=O)N2CCC[C@H]2C(=O)N[C@@H](Cc2ccccc2)C(=O)O)CCCC1)C(C)C (H-[Sar]RVY[Ac5c]HPF-OH),,,70%
CC[C@H](C)[C@H](NC(=O)C(C)(C)NC(=O)[C@H](Cc1c[nH]cn1)NC(=O)[C@@H](NC(=O)[C@H](Cc1ccc(O)cc1)NC(=O)[C@@H](NC(=O)[C@H](CCCN=C(N)N)NC(=O)CNC)C(C)C)[C@@H](C)CC)C(=O)O (H-[Sar]RVYIH[Aib]I-OH),8,60,0%
CNCC(=O)N[C@@H](CCCN=C(N)N)C(=O)N[C@H](C(=O)N[C@@H](Cc1ccc(O)cc1)C(=O)N1CSC(C)(C)[C@H]1C(=O)N[C@@H](Cc1c[nH]cn1)C(=O)N1CCC[C@H]1C(=O)N[C@H](Cc1ccccc1)C(=O)O)C(C)C,7.5,,
CC[C@H](C)[C@H](NC(=O)[C@@H]1CCCN1C(=O)[C@H](Cc1c[nH]cn1)NC(=O)[C@@H](NC(=O)[C@H](Cc1ccc(O)cc1)NC(=O)[C@@H](NC(=O)[C@H](CCCN=C(N)N)NC(=O)CNC)C(C)C)[C@@H](C)CC)C(=O)O,,10,0%
CC[C@H](C)[C@H](NC(=O)[C@H]1C[S+]([O-])CN1C(=O)[C@H](Cc1c[nH]cn1)NC(=O)[C@@H](NC(=O)[C@H](Cc1ccc(O)cc1)NC(=O)[C@@H](NC(=O)[C@H](CCCN=C(N)N)NC(=O)CNC)C(C)C)[C@@H](C)CC)C(=O)O (stereo not given in full) (H-[Sar]RVYIH[X2]I-OH),6.7,,
CC[C@H](C)[C@H](NC(=O)[C@@H]1N(C(=O)[C@H](Cc2c[nH]cn2)NC(=O)[C@@H](NC(=O)[C@H](Cc2ccc(O)cc2)NC(=O)[C@@H](NC(=O)[C@H](CCCN=C(N)N)NC(=O)CNC)C(C)C)[C@@H](C)CC)CSC1(C)C)C(=O)O,,250,4%
